Shown are actives, neighbours in structure and some others; about 1.8% of the full set was active somewhere.
M4 PAM: CHRM4 positive allosteric modulation. hit rate 0.4% among 360,000. P08173. CHO-K1 hM4/Gqi5, Fluo-8 calcium fluorescence, ACh EC20; 0% = ACh EC20, 100% = maximal ACh. activation, % at 3 µM;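 active means activation above its plate's cutoff, the mean activation of sample wells plus 3 SD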
CHRM5 antagonist: antagonists of human muscarinic M5 receptor (CHRM5). CHO-hM5 cells, Fluo-8 calcium fluorescence, ACh EC80. hit rate 0.59% among 360,000. inhibition, % at 3 µM. P08912. AID 624040;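 active means inhibition above a per-plate cutoff, the mean of that plate's test compounds plus 3 SD, cut at about 27% in these data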
Target sequence (P08912 whole entry, looked up): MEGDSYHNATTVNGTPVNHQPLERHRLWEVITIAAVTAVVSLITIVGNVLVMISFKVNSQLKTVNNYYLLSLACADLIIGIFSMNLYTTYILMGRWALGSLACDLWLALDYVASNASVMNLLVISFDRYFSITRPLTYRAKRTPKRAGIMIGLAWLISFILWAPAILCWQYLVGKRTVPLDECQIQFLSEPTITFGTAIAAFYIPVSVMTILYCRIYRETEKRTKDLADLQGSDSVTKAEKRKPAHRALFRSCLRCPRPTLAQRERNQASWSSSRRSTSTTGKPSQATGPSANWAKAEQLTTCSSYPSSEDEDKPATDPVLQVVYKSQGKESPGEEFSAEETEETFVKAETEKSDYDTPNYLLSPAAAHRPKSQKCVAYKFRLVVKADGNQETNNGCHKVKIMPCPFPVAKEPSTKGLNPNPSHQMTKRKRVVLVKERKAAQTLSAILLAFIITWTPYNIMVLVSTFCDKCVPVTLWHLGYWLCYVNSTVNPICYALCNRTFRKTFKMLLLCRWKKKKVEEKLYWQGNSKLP
CHRM5 agonist: CHRM5 agonism in calcium assay. activation, % at 3 µM. hit rate 0.19% among 360,000. P08912. CHO-K1 hM5 cells, Fluo-8 calcium fluorescence; 0% DMSO wells, 100% maximal acetylcholine response;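 active means activation above the run's mean over test compounds plus 3 SD, cut at about 23% in these data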;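 further: signal is peak over basal fluorescence ratio across the kinetic read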
M5 PAM: potentiates acetylcholine response at human M5 receptor. CHO-K1 hM5, Fluo-8 calcium, ACh EC20 PAM; 0% = ACh EC20, 100% = ACh EC100. activation, % at 3 µM. hit rate 0.3% among 360,000. AID 624038;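 active means activation above the run cutoff, the mean activation of all test compounds plus 3 SD, cut at about 18% in these data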
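Measured by: Fluo-8 calcium fluorescence; material: human M5 receptor in CHO-K1 cells; schedule: Post-acetylcholine fluorescence recording 140 s; benchmarks: low control EC20 acetylcholine (0%), high control EC100 acetylcholine (100%); read-out: Max/basal fluorescence ratio as % of EC20–EC100 ACh window; compound: single dose, 3 µM nominal final test concentration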
CHRM4 antagonist: CHRM4 antagonism in calcium assay; hit rate 0.73% among 360,000; inhibition, % at 3 µM; CHO-hM4 cells, ACh EC80, Fluo-8 calcium fluorescence; AID 624125; P08173;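 active means inhibition above its plate's cutoff, the mean inhibition of sample wells plus 3 SD, cut at about 27% in these data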
CHRM4 agonist: CHRM4 agonism in calcium assay; CHO-K1 hM4/Gqi5, Fluo-8 calcium fluorescence; vehicle 0%, full acetylcholine response 100%; activation, % at 3 µM; hit rate 0.14% among 360,000; AID 624127;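 active means activation above the run mean over all test wells plus 3 SD, cut at about 32% in these data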;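 further: peak over basal fluorescence ratio per well then scaled between controls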
A number is an active result; – = inactive.

SMILES	M4 PAM	CHRM5 antagonist	CHRM5 agonist	M5 PAM	CHRM4 antagonist	CHRM4 agonist
CC(C)Cn1c(SCC(=O)NCc2ccc(Cl)cc2)nnc1-c1cccc(S(=O)(=O)N2CCOCC2)c1	–	–	–	–	–	–
O=C(N/N=C/C=C/c1ccccc1)C1CC1c1ccccc1 (centres undefined)	17	–	–	–	–	–
CCC(C)(C)NC(=O)C(c1ccccn1)N(C(=O)c1csnn1)C1CCCCC1 (centres undefined)	–	–	–	23	–	–
COc1cc(/C=C2/SC(=S)N(Cc3ccccc3)C2=O)cc(Cl)c1O	–	32.9	–	–	–	–
O=C(CCc1ccc(S(=O)(=O)N2CCOCC2)cc1)Nc1ccc(F)c(F)c1F	–	–	–	–	–	–
CCN(C(=O)COC(=O)c1nc(Cl)ccc1Cl)c1c(N)n(Cc2ccccc2)c(=O)[nH]c1=O	–	–	–	–	–	–
O=C(Nc1ncccc1Cl)C1COc2ccccc2O1 (centres undefined)	–	–	–	–	–	–
CC(CN(C)C)CN1c2ccccc2CCc2ccccc21 (centres undefined)	–	99	–	–	87	–
O=C(Nc1ccccc1C(=O)Nc1nnc(C(F)(F)F)s1)c1ccccc1	–	35.8	–	–	–	–
COc1ccc(-n2c(C)cc(/C=C3\SC(=S)N(Cc4ccco4)C3=O)c2C)cc1	–	–	–	–	–	–
CCOC(=O)C(NCc1ccc2c(c1)OCO2)(NC(=O)c1ccccc1)C(F)(F)F (centres undefined)	–	–	–	–	–	–
COCCN(Cc1nc2ccccc2c(=O)[nH]1)C(=O)COc1cccc(C(C)=O)c1	–	–	–	–	–	–
CC(=O)C[C@@H](O)CC(=O)[C@@H]1OC(=O)CCCCCCc2ccccc21	–	–	–	–	–	–
CCOc1ccc(/C=C(\C#N)C(=O)Nc2cccnc2)cc1	–	–	–	–	–	–
COC(=O)C1(c2ccccc2)NC(c2cccs2)C2C(=O)N(c3ccccc3)C(=O)C21 (centres undefined)	–	–	53.0	–	–	–
CNc1sc(C(=O)c2ccc(F)cc2)c(N)c1-c1nc2ccccc2s1	–	–	–	–	32.3	–
CCOC(=O)/C(=C/C=C1\Sc2ccccc2N1CC)C(C)=O	–	–	47	–	–	–
CN1C=CC=C/C1=C1\SC(=S)N(c2ccccc2)C1=O	17	–	–	–	–	–
COC(=O)c1ccc(CN2CCC(CO)(Cc3cccc(OC)c3)CC2)cc1	–	–	–	–	–	–
COc1ccc(Cc2c(-c3ccc(C)cc3)nc3cc(C)c(Br)c(C)n23)c(C)c1	–	–	–	–	–	–
COc1ccc2[nH]c3c(NCCC4=CCCCC4)ncnc3c2c1	–	32	–	–	–	–
CC(C)(C)OC(=O)C[C@@H]1C/C=C\C[C@H](CC(=O)NCCO)C(=O)N[C@@H](Cc2ccccc2)COC1=O	–	–	–	–	–	–
Cc1ccc(S(=O)(=O)N(C)C[C@H]2OCc3cnnn3CCCC(=O)N([C@@H](C)CO)C[C@H]2C)cc1	–	–	–	–	–	–
COc1ccc(-n2ncc3c(Nc4cccc(C)c4)ncnc32)cc1	19	–	–	–	–	–
COC(=O)c1ccc2nc(-c3ccccc3)c(Cc3cccc(F)c3)n2c1	–	–	–	–	–	–
SMILES	M4 PAM	CHRM5 antagonist	CHRM5 agonist	M5 PAM	CHRM4 antagonist	CHRM4 agonist
CC1C(=O)N(Cc2cn(CCC3OCCCO3)nn2)CCS(=O)(=O)N1Cc1ccc(-c2ccc(F)cc2)cc1 (centres undefined)	–	–	–	–	–	–
COc1ccc(OCCNC(=O)C2(C)CCN2Cc2ccc(SC)cc2)cc1 (centres undefined)	–	–	–	–	–	–
CC(C)CC(NC(=O)c1ccccc1NC(=O)c1ccccc1)C(=O)O (centres undefined)	–	–	–	–	–	–
Cc1c(CC(=O)NCCCC(=O)O)c(=O)oc2cc3oc4c(c3cc12)CCCC4	–	–	–	–	–	–
Cc1cccc2sc(N(CCCN(C)C)C(=O)c3nc4ccccc4s3)nc12	–	–	–	–	–	–
COc1ccccc1-c1noc2c1C(=O)N(C(=O)OC(C)(C)C)CC2	–	–	–	–	–	–
CSc1cccc(NC(=S)N(CCN(C)C)C(C)c2ccncc2)c1 (centres undefined)	–	–	–	–	–	–
O=C(CNC1CCCCC1)N1CCc2ccccc2C1	–	–	–	–	30	–
O[C@@H]1C[C@H](c2ccc(Cl)cc2)N(Cc2cccs2)C[C@H]1n1cc(-c2ccc(F)cc2)nn1	–	–	–	–	–	–
COC(=O)N/N=C/c1ccc([N+](=O)[O-])o1	30.2	–	–	–	–	–
CC(C)OCCCN(C)C1CCN(S(=O)(=O)c2ccc(-c3cc(C(F)(F)F)no3)s2)CC1	–	–	–	–	53	–
Cc1cc(C)nc(/N=C(\N)Nc2ccc(-c3ccccc3)cc2)n1	–	–	28	–	29	68
CN1CCN(C(=S)SCc2nc(N)nc(Nc3ccc(F)cc3)n2)CC1	–	–	–	–	–	–
CCc1ccc2c(c1)/C(=C/C(=O)c1cccs1)C(=O)N2	–	–	24.6	–	–	–
O=C(c1cccc(S(=O)(=O)N2CCOCC2)c1)N1CCCC(C(F)(F)F)C1 (centres undefined)	–	–	–	–	–	–
CCC1CCCCN1CCCNC(=O)CNC(=O)c1nn(-c2ccc(OC)c(Cl)c2)c(=O)c2ccccc12 (centres undefined)	–	–	–	–	37	–
Cc1ccc(S(=O)(=O)N2CCC(C)CC2)cc1[N+](=O)[O-]	–	–	–	–	–	–
CCn1c(SCC(=O)N/N=C/c2ccccc2OCC(=O)O)nnc1-c1ccc(C)cc1	–	37	–	26	–	–
CC(C)CN(C(=O)C1=COCCO1)c1c(N)n(Cc2ccccc2)c(=O)[nH]c1=O	–	–	–	–	–	–
Cn1ccnc1SCC(=O)NC1CCCCC1	–	–	–	–	–	–
Cc1ccc2c(c1)C(=O)N1[C@H]3c4ccccc4OC[C@@H]3[C@H](c3ccccc3)[C@]1(C)C(=O)N2	–	–	–	–	53	–
C=CCN1C(=O)c2ccccc2Sc2ccc(C(=O)N3CCN(C)CC3)cc21	–	–	–	–	–	–
Cc1ccccc1C(=O)Nc1ccc(-c2nc3ccc(C(=O)c4ccccc4)cc3[nH]2)cc1	–	–	–	–	36.1	–
O=C1/C(=C\c2ccc(O)c(O)c2)SC(=S)N1Cc1ccccc1	–	–	–	–	–	–
Cc1c(C(=O)NC2CCS(=O)(=O)C2)oc2ccccc12 (centres undefined)	–	27	–	–	–	–
COCCNc1nc(N2CCCCC2)c2cnn(C)c2n1	–	–	–	18	–	–
CCOC(=O)C(C)N1c2cccc3cccc(c23)S1(=O)=O (centres undefined)	–	–	–	–	–	–
NS(=O)(=O)c1cc(Br)c2c(c1)S(=O)(=O)NCN2	–	–	–	–	–	–

Screening results as filed in PubChem.
